From ChEMBL document CHEMBL2062482 (J Med Chem, 2012)

What was measured:
[1] = system: Rattus norvegicus; experiment: Cmax in Sprague-Dawley rat at 1 mg/kg, iv; type: ADME, organism-based; design: dose 1 mg/kg, route intravenous; details: in vivo
Summary of the method: (§1)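 Single IV bolus, plasma sampled serially to 24 h post-dose, drug measured by LC-MS/MS, parameters by non-compartmental analysis. Rats and monkeys n = 3 per dose, dogs n = 3 at 1 mg/kg and n = 2 at 20 mg/kg. Nude mice n = 27 per dose level, n = 3 per time point. Mice received the HCl salt in 10% hydroxypropyl-β-cyclodextrin; rats, dogs and monkeys received the TFA salt in PBS.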

[2] = system: Rattus norvegicus; experiment: Terminal half life in Sprague-Dawley rat at 20 mg/kg, iv; type: ADME, organism-based; design: dose 20 mg/kg, route intravenous; details: in vivo; summary of the method: as §1
[3] = system: Rattus norvegicus; experiment: Volume of distribution at steady state in Sprague-Dawley rat at 1 mg/kg, iv; type: ADME, organism-based; design: dose 1 mg/kg, route intravenous; details: in vivo
Summary of the method: (§2)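 Single IV bolus at 1 or 20 mg/kg of TFA salt in phosphate-buffered saline to male Sprague-Dawley rats (n = 3 per dose), Beagle dogs (n = 3 at 1 mg/kg, male; n = 2 at 20 mg/kg, male/female) and male cynomolgus monkeys (n = 3 per dose). Serial plasma to 24 h; LC-MS/MS; non-compartmental analysis.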

[4] = system: Cynomolgus monkey; experiment: Volume of distribution at steady state in cynomolgus monkey at 1 mg/kg, iv; type: ADME, organism-based, Macaca fascicularis; design: dose 1 mg/kg, route intravenous; details: in vivo; summary of the method: as §2
[5] = system: Canis familiaris; experiment: Cmax in Beagle dog at 1 mg/kg, iv; type: ADME, organism-based, Canis lupus familiaris; design: dose 1 mg/kg, route intravenous; details: in vivo; summary of the method: as §1
[6] = system: Canis familiaris; experiment: Terminal half life in Beagle dog at 1 mg/kg, iv; type: ADME, organism-based, Canis lupus familiaris; design: dose 1 mg/kg, route intravenous; details: in vivo; summary of the method: as §1
[7] = system: Mus musculus; experiment: Cmax in mouse at 100 mg/kg, po; type: ADME, organism-based; design: dose 100 mg/kg, route oral; details: in vivo
Summary of the method: (§3)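 Female mice given the mono-TFA salt orally at 100 mg/kg as a solution in PBS.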

[8] = system: Cynomolgus monkey; experiment: Cmax in cynomolgus monkey at 20 mg/kg, iv; type: ADME, organism-based, Macaca fascicularis; design: dose 20 mg/kg, route intravenous; details: in vivo; summary of the method: as §1
[9] = system: Canis familiaris; experiment: AUC (0 to infinity) in Beagle dog at 20 mg/kg, iv; type: ADME, organism-based, Canis lupus familiaris, Plasma; design: time infinity, dose 20 mg/kg, route intravenous; details: in vivo; summary of the method: as §1
[10] = system: Cynomolgus monkey; experiment: AUC (0 to infinity) in cynomolgus monkey at 20 mg/kg, iv; type: ADME, organism-based, Macaca fascicularis, Plasma; design: time infinity, dose 20 mg/kg, route intravenous; details: in vivo; summary of the method: as §1
[11] = system: Rattus norvegicus; experiment: Volume of distribution at steady state in Sprague-Dawley rat at 20 mg/kg, iv; type: ADME, organism-based; design: dose 20 mg/kg, route intravenous; details: in vivo; summary of the method: as §2
[12] = system: MDA-MB-231; experiment: Antitumor activity against human MDA-MB-231 cells xenografted in mouse assessed as reduction in tumor volume at 100 mg/kg, po administered once in week measured on day 21 relative to control; design: scale not given: the % may be the effect or the level left
[13] = system: Cynomolgus monkey; experiment: Cmax in cynomolgus monkey at 1 mg/kg, iv; type: ADME, organism-based, Macaca fascicularis; design: dose 1 mg/kg, route intravenous; details: in vivo; summary of the method: as §1
[14] = system: Mus musculus; experiment: Toxicity in mouse xenografted with human MDA-MB-231 cells assessed as effect on body weight at 100 mg/kg, po after 28 days; type: organism-based; design: dose 100 mg/kg, route oral; details: in vivo, 672 h
Summary of the method: (§4)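 MDA-MB-231 cells (1.5 × 10^7, 1:1 Matrigel in PBS) implanted subcutaneously in right flank of female nude mice aged 6–8 weeks; ten per group, mean starting tumor 168 mm3. Oral gavage in PBS vehicle, 4.0 mL/kg, schedules including 10, 50 or 100 mg/kg weekly, 10 mg/kg daily or every third day. Body weights measured twice weekly.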

[15] = system: Cynomolgus monkey; experiment: AUC (0 to infinity) in cynomolgus monkey at 1 mg/kg, iv; type: ADME, organism-based, Macaca fascicularis, Plasma; design: time infinity, dose 1 mg/kg, route intravenous; details: in vivo; summary of the method: as §1
[16] = system: Rattus norvegicus; experiment: AUC (0 to infinity) in Sprague-Dawley rat at 1 mg/kg, iv; type: ADME, organism-based, Plasma; design: time infinity, dose 1 mg/kg, route intravenous; details: in vivo; summary of the method: as §1
[17] = system: Canis familiaris; experiment: Terminal half life in Beagle dog at 20 mg/kg, iv; type: ADME, organism-based, Canis lupus familiaris; design: dose 20 mg/kg, route intravenous; details: in vivo; summary of the method: as §1
[18] = system: Cynomolgus monkey; experiment: Terminal half life in cynomolgus monkey at 1 mg/kg, iv; type: ADME, organism-based, Macaca fascicularis; design: dose 1 mg/kg, route intravenous; details: in vivo; summary of the method: as §1
[19] = system: Rattus norvegicus; experiment: AUC (0 to infinity) in Sprague-Dawley rat at 20 mg/kg, iv; type: ADME, organism-based, Plasma; design: time infinity, dose 20 mg/kg, route intravenous; details: in vivo; summary of the method: as §1
[20] = Cmax in Beagle dog at 20 mg/kg, iv; type: ADME, organism-based, Canis lupus familiaris; design: dose 20 mg/kg, route intravenous; details: in vivo; summary of the method: as §1
[21] = system: Mus musculus; experiment: AUC in mouse at 100 mg/kg, po; type: ADME, organism-based, Plasma; design: dose 100 mg/kg, route oral; details: in vivo; summary of the method: as §3
[22] = system: Canis familiaris; experiment: AUC (0 to infinity) in Beagle dog at 1 mg/kg, iv; type: ADME, organism-based, Canis lupus familiaris, Plasma; design: time infinity, dose 1 mg/kg, route intravenous; details: in vivo; summary of the method: as §1
[23] = system: Cynomolgus monkey; experiment: Volume of distribution at steady state in cynomolgus monkey at 20 mg/kg, iv; type: ADME, organism-based, Macaca fascicularis; design: dose 20 mg/kg, route intravenous; details: in vivo; summary of the method: as §2
[24] = system: Rattus norvegicus; experiment: Terminal half life in Sprague-Dawley rat at 1 mg/kg, iv; type: ADME, organism-based; design: dose 1 mg/kg, route intravenous; details: in vivo; summary of the method: as §1
[25] = system: Rattus norvegicus; experiment: Cmax in Sprague-Dawley rat at 20 mg/kg, iv; type: ADME, organism-based; design: dose 20 mg/kg, route intravenous; details: in vivo; summary of the method: as §1
[26] = Volume of distribution at steady state in Beagle dog at 1 mg/kg, iv; type: ADME, organism-based, Canis lupus familiaris; design: dose 1 mg/kg, route intravenous; details: in vivo, read-out: Vdss; summary of the method: as §2
[27] = system: Mus musculus; experiment: Toxicity in po dosed mouse xenografted with human MDA-MB-231 cells assessed as effect on body weight measured on days 28; type: organism-based; details: in vivo; summary of the method: as §4
[28] = system: Cynomolgus monkey; experiment: Terminal half life in cynomolgus monkey at 20 mg/kg, iv; type: ADME, organism-based, Macaca fascicularis; design: dose 20 mg/kg, route intravenous; details: in vivo; summary of the method: as §1
[29] = system: Canis familiaris; experiment: Volume of distribution at steady state in Beagle dog at 20 mg/kg, iv; type: ADME, organism-based, Canis lupus familiaris; design: dose 20 mg/kg, route intravenous; details: in vivo; summary of the method: as §2

Cmax [1]: 1.1 µM
beta t1/2 [2]: 50.4 min
Vdss [3]: 2 L/kg
Vdss [4]: 1.6 L/kg
Cmax [5]: 3.8 µM
beta t1/2 [6]: 54 min
Cmax [7]: 53.7 µM
Cmax [8]: 24 µM
AUC [9]: 36 µM·h
AUC [10]: 19 µM·h
Vdss [11]: 1.7 L/kg
Cmax [13]: 1.46 µM
AUC [15]: 0.71 µM·h
AUC [16]: 0.51 µM·h
beta t1/2 [17]: 120 min
beta t1/2 [18]: 26.4 min
AUC [19]: 25 µM·h
Cmax [20]: 30 µM
AUC [21]: 203.5 µM·h
AUC [22]: 2.1 µM·h
Vdss [23]: 2.2 L/kg
beta t1/2 [24]: 25.8 min
Cmax [25]: 31 µM
Vd [26]: 1 L/kg
beta t1/2 [28]: 46.2 min
Vdss [29]: 1.5 L/kg
SMILES: CN[C@@H](C)C(=O)N[C@H](C(=O)N1CCC[C@H]1C(=O)Nc1snnc1-c1ccccc1)C1CCCCC1.O=C(O)C(F)(F)F
Activity [12]: 85%
Activity [14]: Toxic
Activity [27]: >= 5%
